Data taken from ChEMBL document CHEMBL2034924, “Optimization of a Potent, Orally Active S1P1 Agonist Containing a Quinolinone Core” (ACS Med Chem Lett, 2012).
In brackets after ≈: the same amount, converted by molar mass.

Columns and labels:
[1] = biological target: T1, Sphingosine 1-phosphate receptor 3 (Homo sapiens, UniProt Q99500); experiment: Agonist activity at human S1P3 receptor expressed in CHO cells coexpressing Gq/i5 G-protein assessed as Ca2+ mobilization after 60 to 90 mins by FLIPR assay relative to 0.2 uM S1P
T1 sequence (Q99500 whole entry): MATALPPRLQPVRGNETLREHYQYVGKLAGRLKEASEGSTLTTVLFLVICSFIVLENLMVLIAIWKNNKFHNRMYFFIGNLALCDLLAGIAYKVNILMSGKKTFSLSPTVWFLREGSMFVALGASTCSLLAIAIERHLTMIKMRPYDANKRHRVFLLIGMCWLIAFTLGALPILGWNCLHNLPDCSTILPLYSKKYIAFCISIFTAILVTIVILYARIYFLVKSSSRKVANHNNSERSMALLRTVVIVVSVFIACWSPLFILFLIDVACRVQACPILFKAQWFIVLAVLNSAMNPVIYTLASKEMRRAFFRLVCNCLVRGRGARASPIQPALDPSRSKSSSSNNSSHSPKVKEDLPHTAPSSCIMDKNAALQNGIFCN

[2] = Plasma protein binding in rat; assay type: ADME, cell-free; conditions: read-out: PPB (converted)
Rattus norvegicus [3] = experiment: Lymphopenic activity in Lewis rat assessed as reduction in peripheral blood lymphocyte counts at 1 mg/kg, po measured 24 hrs post dosing relative to control; assay type: functional; parameters: scale not given: the % may be the effect or the level left
How it was run: (§1)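 Female Lewis rats (N = 5/group) received a single oral dose of 1 mg/kg in 20% captisol, 1% HPMC, 1% pluronic F68, pH 2.1 with MSA. Peripheral lymphocyte count is given as percent-of-control reduction versus vehicle at 24 h. Total plasma drug concentration was measured at 24 h. Statistics used ANOVA/Dunnett versus vehicle.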

[4] = biological target: T2, Sphingosine 1-phosphate receptor 1 (Homo sapiens, UniProt P21453); experiment: Agonist activity at human S1P1 receptor expressed in human U2OS cells co-expressing eGFP assessed as receptor internalization after 1 hr relative to 1-(4-(6-benzylbenzofuran-2-yl)-3-fluorobenzyl)azetidine-3-carboxylic acid; assay type: functional, cell-based
T2 sequence (P21453 whole entry): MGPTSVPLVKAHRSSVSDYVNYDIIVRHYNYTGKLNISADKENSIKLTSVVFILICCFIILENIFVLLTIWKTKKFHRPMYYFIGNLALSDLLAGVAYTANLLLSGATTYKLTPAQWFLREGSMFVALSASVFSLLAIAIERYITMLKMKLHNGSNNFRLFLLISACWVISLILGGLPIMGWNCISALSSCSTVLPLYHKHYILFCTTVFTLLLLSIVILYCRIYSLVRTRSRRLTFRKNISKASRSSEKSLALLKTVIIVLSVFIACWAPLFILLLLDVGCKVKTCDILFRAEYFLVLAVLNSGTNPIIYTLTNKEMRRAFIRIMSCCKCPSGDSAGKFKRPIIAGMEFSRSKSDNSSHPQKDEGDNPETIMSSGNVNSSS

[5] = biological target: T1, Sphingosine 1-phosphate receptor 3; experiment: Agonist activity at human S1P3 receptor expressed in CHO cells coexpressing Gq/i5 G-protein assessed as Ca2+ mobilization after 60 to 90 mins by FLIPR assay; assay type: functional, cell-based
How it was run: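 Ca2+ mobilization in CHO-K1 cells transfected with hS1P3/Gq/i5. EC50 is the molar concentration giving a half-maximal response.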

[6] = biological target: T2, Sphingosine 1-phosphate receptor 1; experiment: Agonist activity at human S1P1 receptor expressed in human U2OS cells co-expressing eGFP assessed as receptor internalization after 1 hr; assay type: functional, cell-based
How it was run: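 U2OS cells expressing an hS1P1-GFP fusion protein; the read-out was receptor internalization. EC50 is the molar concentration giving a half-maximal response.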

[7] = (§2) Plasma concentration in Lewis rat at 1 mg/kg, po measured 24 hrs post dosing; assay type: ADME, organism-based; parameters: dose 1 mg/kg, route oral; conditions: Lewis, plasma
How it was run: as §1

[8] = Intrinsic clearance in rat liver microsomes at 1 uM after 30 mins; assay type: ADME, Microsome; conditions: read-out: CLH
[9] = Efflux ratio of permeability in pig LLC-PK1 cells; assay type: ADME, cell-based, Sus scrofa
How it was run: (§3)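 Parental porcine proximal tubule LLC-PK1 cell line. Apparent permeability was measured, and the efflux ratio was derived from it.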

[10] = Apparent permeability of the compound across pig LLC-PK1 cells; assay type: ADME, cell-based, Sus scrofa
How it was run: as §3

[11] = Solubility of the compound in simulated intestinal fluid at pH 6.8 after 2 to 3 days by HPLC analysis; assay type: physicochemical
[12] = biological target: T1, Sphingosine 1-phosphate receptor 3; experiment: Agonist activity at human S1P3 receptor expressed in CHO cells coexpressing Gq/i5 G-protein assessed as Ca2+ mobilization at 25 uM after 60 to 90 mins by FLIPR assay; assay type: functional, cell-based
[13] = Clearance in C57BL/6 mouse at 1 mg/kg, iv and 3 mg/kg, po; assay type: ADME, organism-based; conditions: in vivo
How it was run: (§4)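 Female C57BL/6 mice. IV dosing used 40% hydroxypropyl β-cyclodextrin/60% water. Oral dosing used 1% HPMC/1% pluronic F68/20% HPBCD/78% water with MSA, pH 2.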

[14] = Volume of distribution at steady state in Sprague-Dawley rat at 1 mg/kg, iv; assay type: ADME, organism-based; parameters: dose 1 mg/kg, route intravenous; conditions: in vivo, read-out: Vdss
How it was run: (§5)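 Male Sprague-Dawley rats. IV doses were given in DMSO. Oral doses were given in 20% Captisol/1% Tween 80, pH 2, with MSA. Plasma was collected up to 48 h after dosing.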

[15] = AUC (0 to infinity) in nonhuman primates at 10 mg/kg, po; assay type: ADME, organism-based; parameters: dose 10 mg/kg, route oral, time infinity; conditions: plasma
How it was run: (§6)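 Pharmacokinetics in male nonhuman primates. IV vehicle was 40% hydroxypropyl β-cyclodextrin/60% water with MSA, pH 3. Oral vehicle was 1% HPMC/1% pluronic F68/20% HPBCD/78% water with MSA, pH 2.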

[16] = Volume of distribution at steady state in nonhuman primates at 4 mg/kg, iv; assay type: ADME, organism-based; parameters: dose 4 mg/kg, route intravenous; conditions: in vivo, read-out: Vdss
How it was run: as §6

Rattus norvegicus [17] = experiment: Lymphopenic activity in Lewis rat assessed as reduction in peripheral blood lymphocyte counts at 3 mg/kg, po measured 24 hrs post dosing relative to control; assay type: functional; parameters: scale not given: the % may be the effect or the level left
How it was run: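 Female Lewis rats (N = 3/group) received a single oral dose in 20% captisol/1% HPMC/1% pluronic F68, pH 2, with MSA. Blood lymphocyte counts and plasma concentration were measured at 24 h, reported as mean ± SE. Comparison was versus vehicle by ANOVA/Dunnett, P < 0.05.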

[18] = Mean residence time in C57BL/6 mouse at 1 mg/kg, iv; assay type: ADME, organism-based; parameters: dose 1 mg/kg, route intravenous; conditions: in vivo
How it was run: as §4

[19] = Oral bioavailability in Sprague-Dawley rat at 100 mg/kg; assay type: ADME, organism-based; conditions: in vivo
How it was run: as §5

[20] = Oral bioavailability in C57BL/6 mouse at 3 mg/kg; assay type: ADME, organism-based; conditions: in vivo
How it was run: as §4

[21] = Oral bioavailability in Sprague-Dawley rat at 2 mg/kg; assay type: ADME, organism-based; conditions: in vivo
How it was run: as §5

[22] = Oral bioavailability in nonhuman primates at 10 mg/kg; assay type: ADME, organism-based; conditions: in vivo
How it was run: as §6

[23] = AUC (0 to infinity) in C57BL/6 mouse at 3 mg/kg, po; assay type: ADME, organism-based; parameters: time infinity, dose 3 mg/kg, route oral; conditions: plasma
How it was run: as §4

[24] = Clearance in Sprague-Dawley rat at 1 mg/kg, iv and 2 mg/kg, po; assay type: ADME, organism-based; conditions: in vivo
How it was run: as §5

[25] = AUC (0 to infinity) in Sprague-Dawley rat at 2 mg/kg, po; assay type: ADME, organism-based; parameters: time infinity, dose 2 mg/kg, route oral; conditions: plasma
How it was run: as §5

[26] = Mean residence time in nonhuman primates at 4 mg/kg, iv; assay type: ADME, organism-based; parameters: dose 4 mg/kg, route intravenous; conditions: in vivo
How it was run: as §6

[27] = Half life in Sprague-Dawley rat at 1 to 2 mg/kg, iv and po; assay type: ADME, organism-based; parameters: dose 1-2 mg/kg, route oral; conditions: in vivo
How it was run: as §5

[28] = Clearance in nonhuman primates at 4 mg/kg, iv and 10 mg/kg, po; assay type: ADME, organism-based; conditions: in vivo
How it was run: as §6

[29] = Mean residence time in Sprague-Dawley rat at 1 mg/kg, iv; assay type: ADME, organism-based; parameters: dose 1 mg/kg, route intravenous; conditions: in vivo
How it was run: as §5

[30] = Half life in Sprague-Dawley rat at 100 mg/kg, po; assay type: ADME, organism-based; parameters: dose 100 mg/kg, route oral; conditions: in vivo
How it was run: as §5

[31] = AUC (0 to infinity) in Sprague-Dawley rat at 100 mg/kg, po; assay type: ADME, organism-based; parameters: time infinity, dose 100 mg/kg, route oral; conditions: plasma
How it was run: as §5

[32] = Volume of distribution at steady state in C57BL/6 mouse at 1 mg/kg, iv; assay type: ADME, organism-based; parameters: dose 1 mg/kg, route intravenous; conditions: in vivo, read-out: Vdss
How it was run: as §4

[33] = AUC (0 to 24 hrs) in rat at 3 mg/kg, po; assay type: ADME, organism-based; parameters: time < 24 hr, dose 3 mg/kg, route oral; conditions: plasma
Rattus norvegicus [34] = experiment: AUC (0 to 24 hrs) in rat at 100 mg/kg, po; assay type: ADME, organism-based, Plasma; parameters: time < 24 hr, dose 100 mg/kg, route oral; conditions: in vivo
Plasma = experiment: as §2; assay type: ADME, organism-based; parameters: dose 1 mg/kg, route oral; conditions: in vivo, 24 h, BLD = below limit of detection
How it was run: as §1

| Compound | fraction unbound [2] | Efficacy [4] [%] | EC50 [5] [µM] | EC50 [6] [µM] | concentration at 24 h [7] [ng/mL] | microsomal CLint at 1 µM [8] [µL/min/mg] | efflux ratio [9] | Papp [10] [×10⁻⁶ cm/s] | solubility [11] [µg/mL] | Activity [12] [%] | Activity (Rattus norvegicus [3]) [%] | further results |
| --- | --- | --- | --- | --- | --- | --- | --- | --- | --- | --- | --- | --- |
| Cn1cc(C(=O)Nc2ccc(-c3ccccc3)c(C(F)(F)F)c2)c(=O)c2cnc(CO)cc21 | 0.083 | 106 | > 25 | 0.018 | 84 | < 14 | 1 | 2.5 | > 200 | < 10 | -60 | clearance [13]: 5.17 mL/min/kg; Vd [14]: 5.8 L/kg; AUC(0-inf) [15]: 141 µM·h; Vd [16]: 4.3 L/kg; Activity (Rattus norvegicus [17]): 88%; MRT [18]: 20 h; bioavailability [19]: > 93%; bioavailability [20]: 75%; bioavailability [21]: 132%; bioavailability [22]: 67%; AUC(0-inf) [23]: 16 µM·h; clearance [24]: 5.17 mL/min/kg; AUC(0-inf) [25]: 19 µM·h; MRT [26]: 40 h; half-life [27]: 13 h; clearance [28]: 1.83 mL/min/kg; MRT [29]: 19 h; half-life [30]: 57 h; AUC(0-inf) [31]: 1630 µM·h; Vd [32]: 6 L/kg |
| Cn1cc(C(=O)Nc2ccc(-c3ccccc3)c(C(F)(F)F)c2)c(=O)c2ccc(CCO)cc21 | 0.073 | 118 | > 25 | 0.008 | 27 | < 14 | 1 | 2.2 | 6 (≈ 12.9 µM) | < 10 | -48 |  |
| COc1ccncc1C(=O)NC(=O)Nc1ccc(-c2ccccc2)c(C(F)(F)F)c1 |  |  |  |  |  |  |  |  |  |  |  | AUC(0-t) at 24 h [33]: 12 µM·h; AUC (Rattus norvegicus [34]): 73 µM·h |
| Cn1cc(C(=O)Nc2ccc(-c3ccccc3)c(C(F)(F)F)c2)c(=O)c2ccc(C(=O)O)cc21 | 0.02 | 98 | > 25 | 0.021 |  | < 14 | 6.7 | 3 | 48 (≈ 103 µM) | < 10 | 4 | Cp (Plasma): BLD |
| Cn1cc(C(=O)Nc2ccc(-c3ccccc3)c(C(F)(F)F)c2)c(=O)c2cnccc21 | 0.083 |  | > 25 |  |  | < 14 |  |  | 5 (≈ 11.8 µM) | < 10 | -64 |  |
| Cn1cc(C(=O)Nc2ccc(-c3ccccc3)c(C(F)(F)F)c2)c(=O)c2cc(CO)ccc21 |  | 46 | > 25 | 0.7 |  |  |  |  |  | < 10 |  |  |

Further lines, with some results ahead:

| fraction unbound [2] | Efficacy [4] [%] | EC50 [5] [µM] | EC50 [6] [µM] | concentration at 24 h [7] [ng/mL] | microsomal CLint at 1 µM [8] [µL/min/mg] | efflux ratio [9] | Papp [10] [×10⁻⁶ cm/s] | solubility [11] [µg/mL] | Activity [12] [%] | Compound | Activity (Rattus norvegicus [3]) [%] | further results |
| --- | --- | --- | --- | --- | --- | --- | --- | --- | --- | --- | --- | --- |
| 0.022 | 85 | 0.94 | 0.004 | 4 | < 14 | 1 | 1.6 | 200 (≈ 404 µM) |  | Cn1cc(C(=O)Nc2ccc(-c3ccccc3)c(C(F)(F)F)c2)c(=O)c2ccc(CCC(=O)O)cc21 | -25 | Efficacy [1]: 82% |
|  | 108 | > 25 | 0.025 |  |  |  |  |  | < 10 | Cn1cc(C(=O)Nc2ccc(-c3ccccc3)c(C(F)(F)F)c2)c(=O)c2ccc(CN3CC(C(=O)O)C3)cc21 |  |  |
|  | 88 | 1.3 | 0.038 |  |  |  |  |  |  | Cn1cc(C(=O)Nc2ccc(-c3ccccc3)c(C(F)(F)F)c2)c(=O)c2cnc(CCC(=O)O)cc21 |  | Efficacy [1]: 49% |
